Compounds with a hit are over-represented: about 3% of the library has one in this group of screens.
NPR1 activator: GC-A stimulated cGMP production enhancers – HEK293 GC-A cells, cGMP TR-FRET, EC30 ANP, primary screen | 0% at EC30 ANP, 100% saturating ANP | activation, % at 10 µM | 370,000 compounds, 0.14% hits | AID 1671463, 2021; in the data active means activation above about 40%
NPR2 activator: human GC-B receptor activators, primary screen, HEK293 GC-B cells, cGMP TR-FRET, EC30 CNP; Atrial natriuretic peptide receptor 2 (Homo sapiens), P20594; 0% at EC30 CNP, 100% saturating CNP; activation, % at 10 µM; 370,000 compounds, 0.11% hits; AID 1920062, 2024;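 active means activation at 10 µM reaching about 35% in either raw or pattern-adjusted values, limit read from the data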
GRIN3A LBD mod: binders of NR3A ligand-binding domain, primary screen, biophysical, differential scanning fluorimetry, uHTS; 340,000 compounds, 2.5% hits; NR3A LBD differential scanning fluorimetry, Tm shift; 0% = protein alone, 100% = glycine-bound protein; Glutamate receptor ionotropic, NMDA 3A (GRIN3A) ligand-binding domain; Tm shift relative to glycine control, % at 25 µM; AID 1259313, 2017;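 active means melting temperature shift of at least 10% of the positive control shift, at one fixed dose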
aDG glyco up: activators of alpha-DG glycosylation, primary screen, uHTS, Pro5-aDG cells, AlphaScreen; 360,000 compounds, 0.22% hits; activation, % at 10 µM; alpha-DG glycosylation AlphaScreen (IIH6); 0% Pro5, 100% B10-LARGE cell signal; AID 624168, 2012;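 active means activation of at least 8% versus controls, or a plate z-score of at least 8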;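 further: Pro5 are CHO cells carrying HIG-tagged alpha-DG that lacks glycosylation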
JMJD2C inh: inhibitors of GASC-1 histone demethylase, primary screen, biochemical, fluorescence, DELFIA europium | Lysine-specific demethylase 4C (Homo sapiens), Q9H3R0 | GST-JMJD2C(1-420) H3K9me3 demethylation | inhibition, % at 2.35 µM | 330,000 compounds, 0.069% hits | AID 2099, 2009;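 active means more than half of a compound's replicate wells show inhibition beyond 50%, single wells judged on their own value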;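 further: signal counts dimethyl H3K9 product captured on neutravidin plate; 0% = median of DMSO wells and 100% = 0.3 times that DMSO median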
Target sequence (Q9H3R0 1-420 limits assumed): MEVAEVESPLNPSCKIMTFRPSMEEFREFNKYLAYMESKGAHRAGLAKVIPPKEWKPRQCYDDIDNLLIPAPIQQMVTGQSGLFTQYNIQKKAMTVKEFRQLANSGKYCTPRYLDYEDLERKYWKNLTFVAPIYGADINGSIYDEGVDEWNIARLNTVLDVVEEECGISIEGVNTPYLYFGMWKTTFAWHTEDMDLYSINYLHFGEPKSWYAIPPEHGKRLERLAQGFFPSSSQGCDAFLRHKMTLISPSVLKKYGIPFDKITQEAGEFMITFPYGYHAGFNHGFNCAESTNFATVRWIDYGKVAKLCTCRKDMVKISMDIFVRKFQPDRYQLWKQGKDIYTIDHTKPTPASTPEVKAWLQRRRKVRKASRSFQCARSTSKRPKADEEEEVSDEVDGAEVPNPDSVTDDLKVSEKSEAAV
Lipid droplet: inhibitors of hepatocyte lipid droplet formation, primary screen, imaging, high-throughput imaging, BODIPY stain; 240,000 compounds, 0.4% hits; AML12 mouse hepatocytes, oleate lipid droplets; inhibition, % at 6.5 µM;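 active means lipid droplet intensity inhibited by at least 50%, with more than 500 cells counted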
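Material – AML12 mouse liver cells · Also added – oleate loading, 100 µM · Compound dosing – 6.5 µM single-point dosing · Times – overnight treatment with compound plus oleate · Measured by – fluorescence imaging, 20x objective, two fields per well · Read-out – percent inhibition of filter-corrected integrated lipid droplet intensity per well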
Numbers without * were called inactive; . = not tested or not shown.

SMILES | NPR1 activator | NPR2 activator | GRIN3A LBD mod | aDG glyco up | JMJD2C inh | Lipid droplet
COc1ccc(/C=C/C(=O)Nc2cccc(C(C)=O)c2)cc1 | 3 | -2 | -8 | 0 | 6 | 5
COc1ccc(C)cc1NC(=O)CSc1nc2ccccc2nc1N1CCCCC1 | 3 | -5 | 3 | 0 | -3 | -1
COc1ccc(COC(=O)c2cccc(S(=O)(=O)N3CCCC3)c2)cc1F | 4 | 8 | 15* | 0 | -1 | -14
Cc1nnc(N/N=C\c2ccc(-c3ccccc3[N+](=O)[O-])o2)n1N | -7 | -10 | -2 | 0 | 55* | 13
N#CCC(=N)N1CCN(c2cccc(Cl)c2)CC1 | -5 | -4 | 12* | 0 | 7 | 13
Cn1ccnc1C(=O)O[C@@H]1CCC[C@@]2(C(=O)N(Cc3ccccc3)c3ccccc32)[C@H]1NC(=O)CCc1ccccc1 | -7 | -1 | . | . | . | .
CCC1Oc2ccccc2N(CC(=O)N2CC(C)CC(C)C2)C1=O (stereo not drawn) | -1 | 1 | . | 0 | . | .
COc1cc(CN2C(=O)C(CCc3ccccc3)ON=C2c2cnccn2)cc(OC)c1 (stereo not drawn) | -2 | -3 | . | 0 | . | .
COc1ccc(NC(=O)COC(=O)CCCOc2ccc(Cl)cc2Cl)cc1Cl | 22 | 2 | 31* | 0 | -7 | 9
COCCNC(=S)N(CCc1c(C)[nH]c2ccc(F)cc12)Cc1ccc(C)cc1 | -8 | 1 | 10* | 1 | -5 | -17
S=C(NNc1ccnc2cc(Cl)ccc12)Nc1ccc(Cl)cc1Cl | 3 | -3 | 15* | 1 | 5 | 4
O=C(Nc1cccc(C(F)(F)F)c1)C(SCCO)c1ccccc1 (stereo not drawn) | -4 | -8 | -7 | 0 | 8 | 3
O=C(NC(c1ccc(Cl)cc1)c1c(O)ccc2ccccc12)c1ccccc1 (stereo not drawn) | 25 | 1 | 4 | 0 | 0 | -16
COc1cc(C(=O)Nc2sc(C)c(C)c2C(=O)O)cc(OC)c1OC | 4 | 0 | 15* | 0 | 8 | -3
COc1ccc(C)cc1NS(=O)(=O)c1ccc(NS(=O)(=O)c2ccc(NC(C)=O)cc2)cc1 | 1 | 1 | 0 | 0 | -13 | -11
C=CCN(C(=O)Cn1c(C(=O)OC)cc2oc(C)cc21)c1ccccc1 | -20 | -12 | -1 | 0 | -1 | .
O=C(NCCN1CCC(n2c(=O)[nH]c3ccccc32)CC1)c1ccc(F)c(F)c1 | 3 | -2 | . | 0 | . | .
CN(C)CC(=O)N[C@H]1C[C@@H]2O[C@H](CO)CC[C@@H]2O[C@@H]1CCc1ccc(-c2ccc(F)cc2)cc1 | 8 | -5 | . | . | . | .
O=C(CSc1n[nH]c(-c2cccnc2)n1)Nc1ccc(Br)cc1 | 0 | -4 | 5 | 0 | 3 | -9
Oc1ccc(C=Nc2ccccc2-c2nc3ccccc3[nH]2)cc1 | 39 | 45* | -11 | 0 | 2 | -3
C[C@H]1/C=C/CC(=O)N[C@@H](c2ccccc2)[C@@H](C)/C=C/CC(=O)N[C@H]1c1ccccc1 | -2 | 10 | . | . | . | .
CN(CCOC(=O)CSc1ccccc1)C1CN(Cc2cn(Cc3ccccc3F)nn2)S(=O)(=O)C1 (stereo not drawn) | 2 | 1 | . | . | . | .
CCOc1ccc(OCC)c(NC(=O)c2nnn(CC(=O)Nc3cc(C)cc(C)c3)c2N)c1 | 0 | 4 | 16* | 5 | -8 | 17
CSCCCNC(=O)CN1C(=O)C2CCCCN2C(=O)c2ccccc21 (stereo not drawn) | -2 | -2 | . | . | . | .
COc1ccc(CCN(C)C(=O)c2cc(-c3ccc(C)cc3)nc3ccccc23)cc1OC | 8 | 7 | -1 | 0 | -5 | -5
SMILES | NPR1 activator | NPR2 activator | GRIN3A LBD mod | aDG glyco up | JMJD2C inh | Lipid droplet
CC1CCCC(NC(=O)/C=C/c2c(F)cccc2Cl)C1C (stereo not drawn) | 3 | -7 | 0 | 0 | 8 | .
CN1C(=O)Cc2cc(S(=O)(=O)N3CCN(c4cccc(C(F)(F)F)c4)CC3)ccc21 | -1 | 2 | 24* | 0 | 15 | -30
N#Cc1c(N)[nH]c2ccc(Sc3ccccc3)cc12 | 59* | 44* | 109* | 0 | . | .
Cc1nc2ccc(NC(=O)c3ccc(Cl)s3)cc2s1 | -3 | -15 | 27* | 0 | -4 | .
CC(C)c1cc(C(C)C)c(S(=O)(=O)N2CCCC(C(=O)NCc3cccs3)C2)c(C(C)C)c1 (stereo not drawn) | -3 | -2 | . | . | . | .
Clc1ccc(OCCSc2ncccn2)c(Br)c1 | 49* | 0 | 2 | 0 | 5 | -1
O=C(COc1ccccc1C(=O)N/N=C\c1ccc(O)c(O)c1)N/N=C/c1ccc(O)c(O)c1 | . | . | 13* | 0 | 6 | .
NS(=O)(=O)c1ccc(NC(=O)c2cc(Cl)ccc2Cl)cc1 | -1 | 6 | -1 | 0 | -10 | 14
CCOC(=O)c1[nH]c2ccc(OC)cc2c1NC(=S)N1CCN(c2cccc(C)c2C)CC1 | 0 | 4 | 12* | 0 | -8 | -8
CCC1(c2ccccc2)NC(=O)N(CC(=O)N(C)Cc2ccccc2)C1=O (stereo not drawn) | -3 | -4 | 0 | 0 | -11 | 12
COc1ccc(CNC(=O)c2[nH]c(C)c(C(C)=O)c2C)cc1 | -3 | -1 | -2 | 0 | -8 | -6
NS(=O)(=O)c1ccc(N/N=C/c2ccccc2C(=O)O)c([N+](=O)[O-])c1 | -1 | -2 | -1 | 0 | 27 | 32
COc1ccc(OC)c(NC(=O)c2cc(-c3cc(Cl)ccc3O)n[nH]2)c1 | 11 | 7 | 33* | 0 | 3 | .
CC(=O)c1ccc(NS(=O)(=O)c2ccc(N/C=C/C(=O)c3ccc(F)cc3)cc2)cc1 | 0 | 0 | 16* | 0 | -17 | 14
O=C(Nc1ccccc1)OCCNC(=O)c1cccc(Br)c1 | -3 | -2 | -8 | 0 | -1 | -6
Cc1cc(N2CCN(c3nc4ccccc4s3)CC2)n2ncnc2n1 | 1 | -6 | 0 | 4.2* | -2 | .
O=C(NCCN1CCCC1)C1CC(=O)N(C2CCCCC2)C1 (stereo not drawn) | 1 | -8 | 19* | 0 | -5 | .
C[C@@H]1COc2cc(Br)ccc2S(=O)(=O)N1Cc1cn(CCC2OCCCO2)nn1 | 3 | 1 | . | . | . | .
COc1ccc2cc(C(=O)Nc3ccc(S(N)(=O)=O)cc3)sc(=O)c2c1OC | -7 | 0 | 23* | 1 | -6 | 9
CCCCNc1ccc2c(c1)OC[C@@H](Cc1ccccc1)NS2(=O)=O | 0 | 2 | . | . | . | .
C[C@]12c3[nH]c4ccccc4c3CCN1C(=O)C(CC(=O)NCCN1CCOCC1)C[C@@H]2C(=O)N1CCOCC1 (stereo partly drawn) | 1 | 4 | 0 | 0 | -1 | .
